According to ChEMBL document CHEMBL4316620, “Dihydropyrrolones as bacterial quorum sensing inhibitors” (Bioorg Med Chem Lett, 2019):
Activity calls are given as the source filed them. No cut-off for these calls is given here.

How the values were obtained:
Pseudomonas aeruginosa [1] = assay: Inhibition of biofilm formation in Pseudomonas aeruginosa PAO1 at 250 uM incubated for 6 hrs by crystal violet staining based method; type: functional; conditions: for inhibition at 250 µM: PAO1, 6 h
Summary of the method: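 P. aeruginosa PA01 biofilm. Cultures grown with or without test compound for 6 h. Biofilm biomass quantified by crystal violet staining (OD550). % inhibition calculated relative to DMSO control.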

[2] = Inhibition of quorum sensing system in Pseudomonas aeruginosa MH602 PlasB::gfp at 62.5 uM incubated for 15 hrs by GFP reporter gene assay
Summary of the method: (§1)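 Reporter strain P. aeruginosa PlasB::gfp (PAMH602) makes its own AHL; lasB promoter drives GFP-ASV. Cultures incubated with compound over 250–31.25 µM at 37 °C for 15 h, then GFP fluorescence read at 535 nm. QSI expressed as % relative to untreated PAMH602 negative control. Furanone positive control.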

Pseudomonas aeruginosa [3] = assay: Toxicity in Pseudomonas aeruginosa MH602 PlasB::gfp assessed as inhibition of bacterial growth at 125 uM incubated for 15 hrs by spectrophotometry; type: organism-based; conditions: MH602, 15 h, read-out: GI
[4] = Inhibition of quorum sensing system in Pseudomonas aeruginosa MH602 PlasB::gfp at 250 uM incubated for 15 hrs by GFP reporter gene assay; summary of the method: as §1
Pseudomonas aeruginosa [5] = assay: Toxicity in Pseudomonas aeruginosa MH602 PlasB::gfp assessed as inhibition of bacterial growth at 31.25 uM incubated for 15 hrs by spectrophotometry; type: organism-based; conditions: MH602, 15 h, read-out: GI
[6] = Inhibition of quorum sensing system in Pseudomonas aeruginosa MH602 PlasB::gfp at 31.25 uM incubated for 15 hrs by GFP reporter gene assay; summary of the method: as §1
Pseudomonas aeruginosa [7] = assay: Toxicity in Pseudomonas aeruginosa MH602 PlasB::gfp assessed as inhibition of bacterial growth at 62.5 uM incubated for 15 hrs by spectrophotometry; type: organism-based; conditions: MH602, 15 h, read-out: GI
[8] = Inhibition of quorum sensing system in Pseudomonas aeruginosa MH602 PlasB::gfp at 125 uM incubated for 15 hrs by GFP reporter gene assay; summary of the method: as §1
Pseudomonas aeruginosa [9] = assay: Toxicity in Pseudomonas aeruginosa MH602 PlasB::gfp assessed as inhibition of bacterial growth at 250 uM incubated for 15 hrs by spectrophotometry; type: organism-based; conditions: MH602, 15 h, read-out: GI

| Compound | inhibition at 250 µM (Pseudomonas aeruginosa [1]) [%] | inhibition [2] [%] | inhibition at 125 µM (Pseudomonas aeruginosa [3]) [%] | inhibition [4] [%] | inhibition at 31.25 µM (Pseudomonas aeruginosa [5]) [%] | inhibition [6] [%] | inhibition at 62.5 µM (Pseudomonas aeruginosa [7]) [%] | inhibition [8] [%] | inhibition at 250 µM (Pseudomonas aeruginosa [9]) [%] | inhibition (Pseudomonas aeruginosa [1]) |
| --- | --- | --- | --- | --- | --- | --- | --- | --- | --- | --- |
| C=C1C(c2ccccc2F)=CC(=O)N1c1ccc(Cl)cc1 | 46.5 | 51.6 | ≤ 15 | 59.4 | ≤ 15 | 36.2 | ≤ 15 | 57.9 | ≤ 15 | – |
| C=C1NC(=O)C=C1c1ccc([N+](=O)[O-])cc1 | 57.2 | 63.5 | ≤ 15 | 80.9 | ≤ 15 | 51.3 | ≤ 15 | 69.9 | 15 to 30 | – |
| C=C1NC(=O)C=C1c1ccccc1F | 51.3 | 58.3 | ≤ 15 | 72 | ≤ 15 | 37.8 | ≤ 15 | 69.7 | ≤ 15 | – |
| C=C1NC(=O)C=C1c1cccc(Cl)c1 | 47.3 | 54.7 | ≤ 15 | 73.3 | ≤ 15 | 26.3 | ≤ 15 | 69.4 | ≤ 15 | – |
| C=C1NC(=O)C=C1c1ccc(Br)cc1 | 62.5 | 66.9 | ≤ 15 | 82.3 | ≤ 15 | 63.1 | ≤ 15 | 75.2 | 15 to 30 | – |
| C=C1C(c2ccccc2F)=CC(=O)N1c1cccc(Cl)c1 | 46.9 | 49.6 | ≤ 15 | 64.4 | ≤ 15 | 38.7 | ≤ 15 | 57.3 | ≤ 15 | – |
| C=C1C(c2ccc(Br)cc2)=CC(=O)N1c1ccccc1 | 35.2 | 39.2 | ≤ 15 | 78.6 | ≤ 15 | 22 | ≤ 15 | 62 | 15 to 30 | – |
| C=C1C(c2ccccc2F)=CC(=O)N1c1ccccc1 | 38.2 | 56.9 | ≤ 15 | 63.7 | ≤ 15 | 46.4 | ≤ 15 | 60.9 | ≤ 15 | – |
| C=C1NC(=O)C=C1c1cccc(C(F)(F)F)c1 | 50.3 | 57.1 | ≤ 15 | 74.4 | ≤ 15 | 35.4 | ≤ 15 | 67.9 | ≤ 15 | – |
| C=C1C(c2ccc(Br)cc2)=CC(=O)N1c1ccc(C(F)(F)F)cc1 | 37.5 | 45.8 | ≤ 15 | 52.8 | ≤ 15 | 11.2 | ≤ 15 | 48.4 | ≤ 15 | – |
| O=C1C=C(c2ccc(Cl)cc2)CN1 | 9.6 | 26.4 | ≤ 15 | 61.5 | ≤ 15 | 22.6 | ≤ 15 | 42.7 | ≤ 15 | – |
| O=C1C=C(c2ccccc2F)CN1 | 10.9 | 30.5 | ≤ 15 | 67.9 | ≤ 15 | 24.4 | ≤ 15 | 48.8 | ≤ 15 | – |
| COc1ccc(C2=CC(=O)NC2)cc1 | – | 27.2 | ≤ 15 | 66.5 | ≤ 15 | 26.9 | ≤ 15 | 48.5 | ≤ 15 | inactive |
| O=C1C=C(c2ccccc2)/C(=C/Br)N1 | – | 66.6 | > 30 | 84.8 | ≤ 15 | 56.8 | 15 to 30 | 77.8 | > 30 | – |
| C=C1NC(=O)C=C1c1ccc(C(=O)O)cc1 | 12.9 | 33.6 | ≤ 15 | 68 | ≤ 15 | 19.6 | ≤ 15 | 50.8 | ≤ 15 | – |
